{
  "source": "ChEMBL document CHEMBL3763011",
  "about": "“Carbohydrate-based inducers of cellular stress for targeting cancer cells” (Bioorg Med Chem Lett, 2016)",
  "key": {"NCI-H1299 [1]": {"test_system": "NCI-H1299", "assay": "Induction of ROS generation in human NCI-H1299 cells at 100 uM after 5 hrs by DCF-DA staining-based assay", "type": "functional", "summary_of_the_method": "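Single-point screen at 100 µM in duplicate, 5 h incubation in H1299 cells. ROS detected by DCF-DA fluorescence, reported as fold over non-treated control (Fi/Fo).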"}, "NCI-H1299 [2]": {"test_system": "NCI-H1299", "assay": "Cytotoxicity against human NCI-H1299 cells assessed as reduction in cell viability after 48 hrs by MTT assay", "type": "functional, cell-based", "settings": "for IC50: NCI-H1299, 48 h", "summary_of_the_method": "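H1299 non-small cell lung carcinoma cells incubated with compound for 48 h. Viability by MTT relative to non-treated control (Vi/Vo). IC50 taken from dose–response.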"}, "NCI-H1299 [3]": {"test_system": "NCI-H1299", "assay": "Induction of ROS generation in human NCI-H1299 cells at <= 50 uM after 5 hrs by DCF-DA staining-based assay", "type": "functional", "summary_of_the_method": "(§1)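 H1299 cells incubated 5 h with increasing compound concentrations (0–100 µM). ROS read with the cell-permeable probe DCF-DA. Fluorescence of treated cells (Fi) ratioed to non-treated control (Fo).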"}, "[4]": {"target": "T1, AMP-activated protein kinase, AMPK (Homo sapiens) (UniProt P54646+O43741+P54619+Q9UGJ0+Q9Y478+Q13131+Q9UGI9)", "assay": "Activation of AMPK in HEK293 cells assessed as AMPK phosphorylation after 16 hrs by Western blotting method", "type": "cell-based", "summary_of_the_method": "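HEK293 cells treated with increasing concentrations of compound for 16 h; cell lysates analysed by Western blot with antibodies to phosphorylated AMPK (also p53).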"}, "[5]": {"target": "T1, AMP-activated protein kinase, AMPK (Homo sapiens)", "assay": "Activation of AMPK in HEK293 cells assessed as p53 stabilization at 0.03 to 0.1 mM after 16 hrs by Western blotting method", "type": "cell-based"}, "[6]": {"target": "Endoplasmic reticulum chaperone BiP (Homo sapiens) (UniProt P11021)", "sequence (P11021 whole entry)": "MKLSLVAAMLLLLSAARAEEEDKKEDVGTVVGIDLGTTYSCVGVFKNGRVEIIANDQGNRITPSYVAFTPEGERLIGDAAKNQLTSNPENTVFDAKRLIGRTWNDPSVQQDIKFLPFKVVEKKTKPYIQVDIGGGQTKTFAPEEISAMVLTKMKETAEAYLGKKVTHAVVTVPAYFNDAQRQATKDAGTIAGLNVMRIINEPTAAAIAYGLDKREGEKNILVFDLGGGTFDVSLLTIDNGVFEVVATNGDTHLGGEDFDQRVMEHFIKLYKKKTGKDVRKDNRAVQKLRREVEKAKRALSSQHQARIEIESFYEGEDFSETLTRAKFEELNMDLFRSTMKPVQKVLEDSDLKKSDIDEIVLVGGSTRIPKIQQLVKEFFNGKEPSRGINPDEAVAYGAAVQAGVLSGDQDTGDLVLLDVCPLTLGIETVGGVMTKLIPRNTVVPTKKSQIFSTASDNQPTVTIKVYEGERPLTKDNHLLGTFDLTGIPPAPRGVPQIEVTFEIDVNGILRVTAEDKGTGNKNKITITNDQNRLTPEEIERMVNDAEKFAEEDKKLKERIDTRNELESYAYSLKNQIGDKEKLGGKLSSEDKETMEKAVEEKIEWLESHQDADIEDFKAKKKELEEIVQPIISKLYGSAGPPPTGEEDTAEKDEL", "assay": "Induction of glucose-regulated protein 78 in HEK293 cells at 200 uM after 6 hrs by Western blotting method", "type": "cell-based", "summary_of_the_method": "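GRP78 (BiP) induction, an ER stress marker, assessed by Western blot of HEK293 lysates after treatment at 200 µM.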"}, "NCI-H1299 [7]": {"test_system": "NCI-H1299", "assay": "Cytotoxicity against human NCI-H1299 cells assessed as reduction in cell viability at 100 uM after 48 hrs by MTT assay", "type": "functional, cell-based", "summary_of_the_method": "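H1299 cells treated at 100 µM for 48 h in duplicate. MTT viability expressed as treated versus non-treated control (Vi/Vo).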"}, "NCI-H1299 [8]": {"test_system": "NCI-H1299", "assay": "Induction of ROS generation in human NCI-H1299 cells at <= 100 uM after 5 hrs by DCF-DA staining-based assay", "type": "functional"}, "NCI-H1299 [9]": {"test_system": "NCI-H1299", "assay": "Induction of ROS generation in human NCI-H1299 cells after 5 hrs by DCF-DA staining-based assay", "type": "functional, cell-based", "summary_of_the_method": "as §1"}, "NCI-H1299 [10]": {"test_system": "NCI-H1299", "assay": "Cytotoxicity against human NCI-H1299 cells assessed as viability at 500 uM after 48 hrs by MTT assay", "type": "functional", "settings": "NCI-H1299, 48 h, read-out: Activity", "summary_of_the_method": "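H1299 non-small cell lung carcinoma cells incubated with compound for 48 h; viability read by MTT assay and expressed as treated (Vi) relative to non-treated control (Vo).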"}, "NCI-H1299 [11]": {"test_system": "NCI-H1299", "assay": "Induction of ROS generation in human NCI-H1299 cells at […] after 5 hrs by DCF-DA staining-based assay"}},
  "note": "Activity calls are given as the source filed them. No cut-off for these calls is given here.",
  "data": [
    {"smiles": "O=c1oc2ccccc2cc1N[C@@H]1OC[C@H](O)[C@H](O)[C@H]1O", "values": [
      {"measurement": "fold change (FC)", "setting": "NCI-H1299 [1]", "value": ">=2"}
    ]},
    {"smiles": "CC(=O)N[C@H]1C(Nc2ccc3nccnc3c2)O[C@H](CO)[C@@H](O)[C@@H]1O", "note": "(stereo partly specified)", "values": [
      {"measurement": "fold change (FC)", "setting": "NCI-H1299 [1]", "value": ">=2"}
    ]},
    {"smiles": "CC(=O)O[C@@H]1[C@@H](OC(C)=O)[C@H](OC(C)=O)CO[C@H]1Nc1cccc2ccccc12", "values": [
      {"measurement": "IC50", "setting": "NCI-H1299 [2]", "value": 30, "unit": "µM"},
      {"measurement": "fold change (FC)", "setting": "NCI-H1299 [3]", "value": 1.5},
      {"measurement": "Activity", "setting": "[4]", "value": "Dose-dependent effect"},
      {"measurement": "Activity", "setting": "[5]", "value": "Active"},
      {"measurement": "Activity", "setting": "[6]", "value": "Active"}
    ]},
    {"smiles": "CC(=O)OC1OC[C@@H](OC(C)=O)[C@H](OC(C)=O)[C@H]1OC(C)=O", "note": "(stereo partly specified)", "values": [
      {"measurement": "Activity", "setting": "NCI-H1299 [2]", "value": "inactive"}
    ]},
    {"smiles": "O[C@@H]1[C@@H](O)[C@@H](O)CO[C@H]1Nc1ccccc1", "values": [
      {"measurement": "Activity", "setting": "NCI-H1299 [7]", "value": "Active"}
    ]},
    {"smiles": "OC[C@H]1OC(Nc2cccc3ccccc23)[C@H](O)[C@@H](O)[C@H]1O", "note": "(stereo partly specified)", "values": [
      {"measurement": "fold change (FC)", "setting": "NCI-H1299 [1]", "value": ">=2"}
    ]},
    {"smiles": "O[C@H]1[C@H](O)[C@@H](Nc2ccccc2)OC[C@H]1O", "values": [
      {"measurement": "Activity", "setting": "NCI-H1299 [1]", "value": "inactive"},
      {"measurement": "Activity", "setting": "NCI-H1299 [7]", "value": "Active"}
    ]},
    {"smiles": "O=C[C@H](O)[C@@H](O)[C@H](O)CO", "values": [
      {"measurement": "Activity", "setting": "NCI-H1299 [2]", "value": "inactive"}
    ]},
    {"smiles": "O[C@H]1[C@H](O)[C@H](Nc2ccccc2)OC[C@H]1O", "values": [
      {"measurement": "Activity", "setting": "NCI-H1299 [1]", "value": "inactive"},
      {"measurement": "Activity", "setting": "NCI-H1299 [7]", "value": "Active"}
    ]},
    {"smiles": "C[C@@H]1OC(Nc2cccc3ccccc23)[C@H](O)[C@H](O)[C@H]1O", "note": "(stereo partly specified)", "values": [
      {"measurement": "fold change (FC)", "setting": "NCI-H1299 [1]", "value": ">=2"}
    ]},
    {"smiles": "O[C@@H]1[C@@H](O)[C@H](Nc2cccc3ccccc23)OC[C@H]1O", "values": [
      {"measurement": "fold change (FC)", "setting": "NCI-H1299 [8]", "value": 2},
      {"measurement": "fold change (FC)", "setting": "NCI-H1299 [1]", "value": ">=2"},
      {"measurement": "Activity", "setting": "NCI-H1299 [9]", "value": "Dose-dependent effect"},
      {"measurement": "Activity", "setting": "NCI-H1299 [7]", "value": "Active"},
      {"measurement": "IC50", "setting": "NCI-H1299 [2]", "value": 75, "unit": "µM"},
      {"measurement": "Activity", "setting": "[6]", "value": "Active"}
    ]},
    {"smiles": "OO", "note": "[HYDROGEN PEROXIDE]", "values": [
      {"measurement": "IC50", "setting": "NCI-H1299 [2]", "value": 60, "unit": "µM"}
    ]},
    {"smiles": "O[C@H]1[C@H](O)[C@@H](Nc2cccc3ccccc23)OC[C@H]1O", "values": [
      {"measurement": "fold change (FC)", "setting": "NCI-H1299 [8]", "value": 2},
      {"measurement": "fold change (FC)", "setting": "NCI-H1299 [1]", "value": ">=2"},
      {"measurement": "Activity", "setting": "NCI-H1299 [9]", "value": "Dose-dependent effect"},
      {"measurement": "Activity", "setting": "NCI-H1299 [7]", "value": "Active"},
      {"measurement": "IC50", "setting": "NCI-H1299 [2]", "value": 75, "unit": "µM"}
    ]},
    {"smiles": "OC[C@H]1OC(O)C[C@@H](O)[C@@H]1O", "note": "(stereo partly specified)", "values": [
      {"measurement": "viability at 500 µM", "setting": "NCI-H1299 [10]", "value": 80, "unit": "%"},
      {"measurement": "Activity", "setting": "[4]", "value": "Dose-dependent effect"},
      {"measurement": "fold change (FC)", "setting": "NCI-H1299 [11]", "value": 1.5}
    ]}
  ]
}
